Bioassay records from PubChem BioAssay.
This excerpt belongs to a sample that is enriched for hits.
E-sel inducer = induces E-selectin expression in human endothelial cells. 0.37% of 260,000 active. activation, % at 7.58 µM. HUVEC E-selectin immunofluorescence imaging; normalized: neutral wells 0, TNF-alpha wells 100. P16581;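 active = mean E-selectin-positive cell signal at least 10% of the positive control, reached in at least 60% of replicates, without over 20% cell loss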
Target sequence (P16581 whole entry, looked up): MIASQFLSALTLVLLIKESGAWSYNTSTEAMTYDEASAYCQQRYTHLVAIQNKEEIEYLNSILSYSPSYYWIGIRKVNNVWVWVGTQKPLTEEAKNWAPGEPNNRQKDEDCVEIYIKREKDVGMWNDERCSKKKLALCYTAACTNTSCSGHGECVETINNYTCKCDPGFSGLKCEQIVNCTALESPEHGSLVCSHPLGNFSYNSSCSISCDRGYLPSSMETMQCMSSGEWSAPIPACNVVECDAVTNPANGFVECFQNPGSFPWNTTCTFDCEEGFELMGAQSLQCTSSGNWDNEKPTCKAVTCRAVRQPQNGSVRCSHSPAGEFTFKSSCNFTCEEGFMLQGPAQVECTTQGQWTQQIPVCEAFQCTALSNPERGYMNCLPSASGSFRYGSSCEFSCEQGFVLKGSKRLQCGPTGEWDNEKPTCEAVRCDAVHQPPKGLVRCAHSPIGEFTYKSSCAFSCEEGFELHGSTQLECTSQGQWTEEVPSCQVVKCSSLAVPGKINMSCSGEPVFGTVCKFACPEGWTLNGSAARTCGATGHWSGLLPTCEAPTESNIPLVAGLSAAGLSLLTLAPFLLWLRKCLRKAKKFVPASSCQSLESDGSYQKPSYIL
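System: HUVEC / Compound: single concentration / Signal: immunofluorescence imaging / Read-out: percent E-selectin-positive cells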
Xi reactivation = X-chromosome reactivation activator | 0.055% of 360,000 active | activation, % at 7.58 µM | XiGFP mouse fibroblasts, % GFP-positive cells imaging, 3 d; cells co-treated with 5-aza-dC sensitizer; scaled so ellipticine positive control = 100%;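 active = mean normalized replicate activation at least 10% and every replicate at or above 10%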;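 note: 0% = median of on-plate neutral control wells and 100% = ellipticine 6 µM median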
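material = 68-5-11 XiGFP fibroblast line | medium = DMEM plus 5-aza-dC sensitizer | schedule = 3 days compound exposure | benchmarks = positive control ellipticine, 6 µM final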
The depositor's hits bear a star; · = no result shown.

SMILES	E-sel inducer	Xi reactivation
C[C@H](CO)N1C[C@H](C)[C@@H](CN(C)Cc2ccncc2)Oc2c(NC(=O)NC3CCCCC3)cccc2C1=O	·	0
COc1ccc2[nH]c3c4c(ccc3c2c1)C(=O)C=CC4=O	0	12*
Cc1noc(C)c1S(=O)(=O)N(C)C[C@@H]1Oc2ccc(NC(=O)Nc3ccc(F)cc3)cc2CC(=O)N([C@@H](C)CO)C[C@@H]1C	51*	0
C=C(C)CCC(C)N1CCC(n2nccc2NC(=O)CCOc2ccccc2)CC1 (stereo not drawn)	44*	0
COc1ccc(CN(C)C[C@@H]2Oc3ccc(NC(=O)Nc4ccc(F)cc4)cc3CC(=O)N([C@@H](C)CO)C[C@@H]2C)cc1	62*	0
C[C@@H]1CN([C@@H](C)CO)C(=O)c2cc(C#Cc3ccccn3)cnc2O[C@@H]1CN(C)Cc1ccccc1	0	0
COc1ccc(CN(C)C[C@@H]2Oc3ccc(NC(=O)Nc4ccc(F)cc4)cc3CC(=O)N([C@H](C)CO)C[C@H]2C)cc1	83*	0
CC=Cc1ccc2n(c1=O)C[C@H]1[C@H](CO)[C@@H](C(=O)NCCc3ccccc3)N(C(C)=O)[C@@H]21 (mixture of isomers)	0	0
C[C@@H](NC(=O)[C@H]1[C@H](CO)[C@H]2Cn3c(cccc3=O)[C@@H]1N2C(=O)C1CC1)c1ccccc1	0	0
COc1ccc(NC(=O)Nc2ccc3c(c2)C(=O)N([C@H](C)CO)C[C@H](C)[C@H](CN(C)C(=O)Cc2ccccc2)OCCCC[C@H](C)O3)cc1	0	0
C[C@H](CO)N1C[C@H](C)[C@@H](CN(C)C(=O)Nc2ccc(C(F)(F)F)cc2)Oc2ccc(NC(=O)Cc3cn(C)c4ccccc34)cc2CC1=O	34*	-1
COc1ccc(-c2cn(CC[C@H]3CC[C@H](NC(=O)NC(C)C)[C@H](CO)O3)nn2)cc1	0	0
CN(C)C(=O)C[C@H]1C[C@@H]2c3cc(NC(=O)Nc4ccccc4)ccc3O[C@@H]2[C@@H](CO)O1	0	0
COc1ccc(S(=O)(=O)Nc2ccc3c(c2)CC(=O)N([C@H](C)CO)C[C@H](C)[C@H](CN(C)C(=O)NC2CCCCC2)O3)cc1	76*	0
C[C@H]1CCCCO[C@@H](CN(C)S(=O)(=O)c2cn(C)cn2)[C@@H](C)CN([C@@H](C)CO)C(=O)c2cc(NC(=O)CCC(F)(F)F)ccc2O1	0	0
Cc1noc(C)c1NC(=O)Nc1ccc2c(c1)CC(=O)N([C@@H](C)CO)C[C@@H](C)[C@H](CN(C)C(=O)NC(C)C)O2	0	-1
c1ccc(Cn2c[n+](Cc3ccccc3)cn2)cc1	43*	0
COc1ccc(CN(C)C[C@@H]2OCCCC[C@@H](C)Oc3ccc(NS(=O)(=O)c4cn(C)cn4)cc3C(=O)N([C@H](C)CO)C[C@H]2C)cc1	0	-1
C[C@@H]1CN([C@H](C)CO)C(=O)c2cc(NC(=O)Nc3ccccc3)ccc2O[C@@H]1CN(C)C(=O)Nc1ccc(C(F)(F)F)cc1	0	2
C[C@H](NC(=O)C[C@H]1C=C[C@@H](NC(=O)CN2CCOCC2)[C@@H](CO)O1)c1ccccc1	0	0
Fc1ccc(NC(=S)N2CCN(c3cccc(C(F)(F)F)c3)CC2)cc1	148*	0
CCCNC(=O)N1C[C@H]2[C@@H](c3ccccc31)[C@@H](CO)N2C(=O)Cc1ccccn1	0	0
CS(=O)(=O)Nc1ccc2c(c1)[C@H]1C[C@@H](CC(=O)NC3CCCCC3)O[C@@H](CO)[C@H]1O2	0	0
O=C(C1CCC1)N1CC[C@@H]2[C@@H](CO)Nc3ccc(C#Cc4cccc(F)c4)cc3[C@@H]21	7	0
C[C@H](CO)N1C[C@H](C)[C@H](CN(C)Cc2ccc(C(F)(F)F)cc2)Oc2ccc(NC(=O)Cc3cn(C)c4ccccc34)cc2CC1=O	228*	1
SMILES	E-sel inducer	Xi reactivation
O=c1c2ccccc2nnn1COc1cccc2ccccc12	·	0
N#Cc1cc([N+](=O)[O-])ccc1N1CCN(c2ccccc2O)CC1	1	0
C[C@H]1CN([C@@H](C)CO)C(=O)c2cc(NC(=O)NC3CCCCC3)ccc2O[C@H]1CN(C)S(=O)(=O)c1ccc(Cl)cc1	2	0
C[C@H]1CN([C@@H](C)CO)C(=O)c2cc(NC(=O)CCN3CCOCC3)ccc2O[C@@H]1CN(C)C(=O)NC1CCCCC1	9	0
COc1ccc(/C=N/NC(=O)c2cc[n+]([O-])cc2)cc1	42*	0
CS(=O)(=O)N1[C@H](CO)[C@@H](c2ccccc2)C12CN(C(=O)C1CC1)C2	0	0
C[C@H](CO)N1C[C@H](C)[C@@H](CN(C)S(=O)(=O)c2cn(C)cn2)Oc2ccc(NC(=O)Nc3ccc(C(F)(F)F)cc3)cc2C1=O	·	0
CCOC(=O)c1cccc(NC(=O)Nc2ccc3c(c2)C(=O)OC3)c1	61*	0
C[C@H](CO)N1C[C@H](C)[C@H](CN(C)C(=O)Nc2ccc3c(c2)OCO3)Oc2ccc(NC(=O)NC3CCCCC3)cc2CC1=O	-8	0
C[C@@H]1CN([C@H](C)CO)C(=O)c2cc(N(C)C)ccc2O[C@H]1CN(C)Cc1ccncc1	·	-1
OC[C@@H]1[C@H](c2ccc(Br)cc2)[C@H]2CNCCCCN12	0	0
